Reference: ChEMBL document CHEMBL1811802, “Synthesis and significant cytostatic activity of 7-hetaryl-7-deazaadenosines” (J Med Chem, 2011)

How the values were obtained:
HCT-116 = assay: Cytostatic activity against human HCT116 cells after 5 days by SRB assay; assay type: functional; conditions: HCT-116, 120 h
Method in brief: (§1)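 Cells seeded per line density, overnight at 37 °C; day-zero plate TCA-fixed. 5-fold serial dilutions added, 5-day incubation; TCA fixation, 0.057% SRB in 1% acetic acid 30 min, dye dissolved in 10 mM Tris pH 10.5, A500. Growth relative to day-zero and untreated; GIC50 from sigmoidal dose–response fit; mean of two independent experiments.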

[1] = Cytostatic activity against human Hs578 cells after 5 days by SRB assay; assay type: functional; conditions: Hs578, 120 h; method in brief: as §1
CCRF-CEM = assay: Cytotoxicity against human CCRF-CEM cells after 3 days by XTT assay; assay type: functional, cell-based; conditions: 72 h
Method in brief: (§2)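 Suspension-grown cell lines, 3-day compound incubation; viability read by XTT metabolic assay; IC50 averaged from four independent experiments.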

DU-145 = assay: Cytostatic activity against human DU145 cells after 5 days by SRB assay; assay type: functional; conditions: DU-145, 120 h; method in brief: as §1
[2] = Cytotoxicity against human HeLaS3 cells after 3 days by XTT assay; assay type: functional, cell-based; conditions: HeLa S3, 72 h; method in brief: as §2
Adenosine kinase = Adenosine kinase (Homo sapiens, UniProt P55263); assay: Inhibition of human ADK using [3H]-adenosine by scintillation counting
Sequence of Adenosine kinase (P55263 whole entry): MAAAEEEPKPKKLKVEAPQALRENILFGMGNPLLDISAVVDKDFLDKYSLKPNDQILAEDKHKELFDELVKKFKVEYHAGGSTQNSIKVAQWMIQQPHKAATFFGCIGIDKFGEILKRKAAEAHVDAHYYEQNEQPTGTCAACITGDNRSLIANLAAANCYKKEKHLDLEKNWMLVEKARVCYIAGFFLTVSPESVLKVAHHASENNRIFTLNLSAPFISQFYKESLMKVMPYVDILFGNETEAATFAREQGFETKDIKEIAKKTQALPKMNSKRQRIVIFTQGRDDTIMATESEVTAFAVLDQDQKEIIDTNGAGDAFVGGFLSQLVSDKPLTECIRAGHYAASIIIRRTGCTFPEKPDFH

HL-60 = assay: Cytotoxicity against human HL60 cells after 3 days by XTT assay; assay type: functional, cell-based; conditions: HL-60, 72 h; method in brief: as §2
NCI-H23 = assay: Cytostatic activity against human NCI-H23 cells after 5 days by SRB assay; assay type: functional; conditions: NCI-H23, 120 h; method in brief: as §1
BT-549 [3] = assay: Cytostatic activity against human BT549 cells after 5 days by SRB assay; assay type: functional; conditions: BT-549, 120 h; method in brief: as §1
PC-3 [4] = assay: Cytostatic activity against human PC3 cells after 5 days by SRB assay; assay type: functional; conditions: PC-3, 120 h; method in brief: as §1
A549 = assay: Cytostatic activity against human A549 cells after 5 days by SRB assay; assay type: functional; conditions: A549, 120 h; method in brief: as §1
MT4 = assay: Cytostatic activity against human MT4 cells after 5 days by SRB assay; assay type: functional; conditions: MT4, 120 h
BV-173 = assay: Cytotoxicity against human BV173 cells after 3 days by MTT assay; assay type: functional, cell-based; conditions: BV-173, 72 h
BJ = assay: Cytotoxicity against human BJ cells after 3 days by MTT assay; assay type: cell-based; conditions: 72 h
K562 [5] = assay: Cytotoxicity against human paclitaxel resistant K562 cells after 3 days by MTT assay; assay type: functional, cell-based; conditions: K562, 72 h
HPAC = assay: Cytotoxicity against human HPAC cells after 3 days by MTT assay; assay type: functional, cell-based; conditions: 72 h
L1210 = assay: Cytotoxicity against mouse L1210 cells after 3 days by MTT assay; assay type: functional, cell-based; conditions: L1210, 72 h
[6] = Cytotoxicity against human CEM-DNR-bulk cells after 3 days by MTT assay; assay type: functional, cell-based; conditions: 72 h
[7] = Cytotoxicity against mouse P388D1 cells after 3 days by MTT assay; assay type: functional, cell-based; conditions: P388D1, 72 h
BT-549 [8] = assay: Cytotoxicity against human BT549 cells after 3 days by MTT assay; assay type: functional, cell-based; conditions: BT-549, 72 h
[9] = Cytotoxicity against human NCI-H146 cells after 3 days by MTT assay; assay type: functional, cell-based; conditions: NCI-H146, 72 h
PC-3 [10] = assay: Cytotoxicity against human PC3 cells after 3 days by MTT assay; assay type: functional, cell-based; conditions: PC-3, 72 h
SK-MEL-2 = assay: Cytotoxicity against human SK-MEL-2 cells after 3 days by MTT assay; assay type: functional, cell-based; conditions: SK-MEL-2, 72 h
[11] = Cytotoxicity against human U87MG cells after 3 days by MTT assay; assay type: functional, cell-based, U-87MG ATCC; conditions: U-87 MG, 72 h
[12] = Cytotoxicity against human MES-SA cells after 3 days by MTT assay; assay type: functional, cell-based; conditions: 72 h
C6 = assay: Cytotoxicity against rat C6 cells after 3 days by MTT assay; assay type: functional, cell-based; conditions: C6, 72 h
SK-OV-3 = assay: Cytotoxicity against human SKOV3 cells after 3 days by MTT assay; assay type: functional, cell-based; conditions: SK-OV-3, 72 h
SK-N-AS = assay: Cytotoxicity against human SK-N-AS cells after 3 days by MTT assay; assay type: functional, cell-based; conditions: 72 h
LNCaP = assay: Cytotoxicity against human LNCAP cells after 3 days by MTT assay; assay type: functional, cell-based; conditions: 72 h
HeLa = assay: Cytotoxicity against human HeLa cells after 3 days by MTT assay; assay type: functional, cell-based; conditions: 72 h
K562 [13] = assay: Cytotoxicity against human K562 cells after 3 days by MTT assay; assay type: functional, cell-based; conditions: K562, 72 h
CT26 = assay: Cytotoxicity against mouse CT26 cells after 3 days by MTT assay; assay type: functional, cell-based; conditions: CT26, 72 h
MDA-MB-231 = assay: Cytotoxicity against human MDA-MB-231 cells after 3 days by MTT assay; assay type: functional, cell-based; conditions: MDA-MB-231, 72 h
HT-29 = assay: Cytotoxicity against human HT-29 cells after 3 days by MTT assay; assay type: functional, cell-based; conditions: HT-29, 72 h
MCF7 = assay: Cytotoxicity against human MCF7 cells after 3 days by MTT assay; assay type: functional, cell-based; conditions: MCF7, 72 h
EL4 = assay: Cytotoxicity against mouse EL4 cells after 3 days by MTT assay; assay type: functional, cell-based; conditions: EL4, 72 h
HCT-15 = assay: Cytostatic activity against human HCT15 cells after 5 days by SRB assay; assay type: functional; conditions: HCT-15, 120 h; method in brief: as §1

## Nc1ncnc2c1c(-c1cccc3ccccc13)cn2[C@@H]1O[C@H](CO)[C@@H](O)[C@H]1O
HCT-116
  GI50: > 10000 nM
[1]
  GI50: > 10000 nM
CCRF-CEM
  IC50: > 10000 nM
DU-145
  GI50: > 10000 nM
[2]
  IC50: > 10000 nM
Adenosine kinase
  IC50: > 10 µM
HL-60
  IC50: > 10000 nM
NCI-H23
  GI50: > 10000 nM

## COc1cccc2c1C(=O)c1c(O)c3c(c(O)c1C2=O)C[C@@](O)(C(=O)CO)C[C@@H]3O[C@H]1C[C@H](N)[C@H](O)[C@H](C)O1 [DOXORUBICIN]
BT-549 [3]
  GI50: 10 nM
HCT-116
  GI50: 11 nM
PC-3 [4]
  GI50: 21 nM
[1]
  GI50: 6 nM
A549
  GI50: 16 nM
NCI-H23
  GI50: 5 nM

## C#Cc1cn([C@@H]2O[C@H](CO)[C@@H](O)[C@H]2O)c2ncnc(N)c12
HCT-116
  GI50: 2 nM
PC-3 [4]
  GI50: 11 nM
[1]
  GI50: 1 nM
CCRF-CEM
  IC50: 10 nM
MT4
  GI50: 1 nM
[2]
  IC50: 20 nM
Adenosine kinase
  IC50: 0.2 µM
HL-60
  IC50: 90 nM
NCI-H23
  GI50: 1 nM

## Nc1ncnc2c1c(-c1cc[nH]c1)cn2[C@@H]1O[C@H](CO)[C@@H](O)[C@H]1O
BV-173
  IC50: 4 nM
BT-549 [3]
  GI50: 8 nM
BJ
  IC50: 6.09 µM
K562 [5]
  IC50: 9 nM
HCT-116
  GI50: 5.9 nM
HPAC
  IC50: 68 nM
PC-3 [4]
  GI50: 29 nM
[1]
  GI50: 4.4 nM
L1210
  IC50: 84 nM
[6]
  IC50: 8 nM
[7]
  IC50: 10 nM
BT-549 [8]
  IC50: 6 nM
CCRF-CEM
  IC50: 110 nM
[9]
  IC50: > 10000 nM
PC-3 [10]
  IC50: > 10 µM
SK-MEL-2
  IC50: 8.71 µM
A549
  GI50: 5.3 nM
[11]
  IC50: > 10000 nM
[12]
  IC50: 81 nM
C6
  IC50: 3680 nM
SK-OV-3
  IC50: > 10 µM
SK-N-AS
  IC50: > 10000 nM
LNCaP
  IC50: 21 nM
HeLa
  IC50: 40 nM
K562 [13]
  IC50: 33 nM
CT26
  IC50: 17 nM
MDA-MB-231
  IC50: 27 nM
MT4
  GI50: 24 nM
[2]
  IC50: 70 nM
HT-29
  IC50: 4050 nM
Adenosine kinase
  IC50: > 5 µM
MCF7
  IC50: 6.31 µM
EL4
  IC50: 9.42 µM
HL-60
  IC50: 840 nM
NCI-H23
  GI50: 33 nM

## Nc1ccn([C@@H]2O[C@H](CO)[C@@H](O)C2(F)F)c(=O)n1 [GEMCITABINE]
BV-173
  IC50: 1 nM
BJ
  IC50: 9.88 µM
K562 [5]
  IC50: 6 nM
HPAC
  IC50: 73 nM
L1210
  IC50: 7 nM
[6]
  IC50: 22 nM
[7]
  IC50: 19 nM
BT-549 [8]
  IC50: 8 nM
[9]
  IC50: 2780 nM
SK-MEL-2
  IC50: 7.11 µM
[11]
  IC50: 1490 nM
[12]
  IC50: 5 nM
C6
  IC50: 504 nM
SK-OV-3
  IC50: > 10 µM
SK-N-AS
  IC50: 1100 nM
LNCaP
  IC50: 512 nM
HeLa
  IC50: 4120 nM
K562 [13]
  IC50: 718 nM
CT26
  IC50: 6 nM
MDA-MB-231
  IC50: 245 nM
HT-29
  IC50: 1530 nM
MCF7
  IC50: 0.149 µM
EL4
  IC50: 0.007 µM

## Nc1ncnc2c1c(-c1c[nH]cn1)cn2[C@@H]1O[C@H](CO)[C@@H](O)[C@H]1O
HCT-116
  GI50: 3 nM
PC-3 [4]
  GI50: 2 nM
[1]
  GI50: 2 nM
CCRF-CEM
  IC50: 70 nM
MT4
  GI50: 28 nM
[2]
  IC50: 70 nM
Adenosine kinase
  IC50: > 10 µM
HL-60
  IC50: 130 nM
NCI-H23
  GI50: 2 nM

## Nc1ncnc2c1c(-c1cc3ccccc3o1)cn2[C@@H]1O[C@H](CO)[C@@H](O)[C@H]1O
BT-549 [3]
  GI50: > 10000 nM
HCT-116
  GI50: 3740 nM
PC-3 [4]
  GI50: 6290 nM
[1]
  GI50: 6730 nM
CCRF-CEM
  IC50: 3950 nM
A549
  GI50: 7020 nM
MT4
  GI50: 4800 nM
[2]
  IC50: > 10000 nM
Adenosine kinase
  IC50: > 10 µM
HL-60
  IC50: > 10000 nM
NCI-H23
  GI50: 5400 nM

## Nc1ncnc2c1c(-c1nccs1)cn2[C@@H]1O[C@H](CO)[C@@H](O)[C@H]1O
HCT-116
  GI50: 93 nM
PC-3 [4]
  GI50: 42 nM
[1]
  GI50: 15 nM
CCRF-CEM
  IC50: 20 nM
MT4
  GI50: 42 nM
[2]
  IC50: 40 nM
HL-60
  IC50: 1610 nM
NCI-H23
  GI50: 5 nM

## Nc1ncnc2c1c(-c1ncc[nH]1)cn2[C@@H]1O[C@H](CO)[C@@H](O)[C@H]1O
HCT-116
  GI50: 2 nM
PC-3 [4]
  GI50: 1 nM
[1]
  GI50: 1 nM
CCRF-CEM
  IC50: 70 nM
MT4
  GI50: 49 nM
[2]
  IC50: 440 nM
Adenosine kinase
  IC50: > 5 µM
HL-60
  IC50: 100 nM
NCI-H23
  GI50: 6 nM

## Nc1ncnc2c1ccn2[C@@H]1O[C@H](CO)[C@@H](O)[C@H]1O [TUBERCIDIN]
HCT-116
  GI50: 1 nM
PC-3 [4]
  GI50: 48 nM
[1]
  GI50: 98 nM
A549
  GI50: 1 nM
HCT-15
  GI50: 11 nM
DU-145
  GI50: 18 nM
MT4
  GI50: 21 nM
NCI-H23
  GI50: 11 nM

## Nc1ncnc2c1c(-c1c[nH]nn1)cn2[C@@H]1O[C@H](CO)[C@@H](O)[C@H]1O
HCT-116
  GI50: 4 nM
PC-3 [4]
  GI50: 5 nM
[1]
  GI50: 3 nM
CCRF-CEM
  IC50: 60 nM
MT4
  GI50: 18 nM
[2]
  IC50: 90 nM
HL-60
  IC50: 310 nM
NCI-H23
  GI50: 4 nM
